Results taken from ChEMBL document CHEMBL1122592, “Synthesis and evaluation of radioiodinated terminal p-iodophenyl-substituted alpha- and beta-methyl-branched fatty acids” (1984).

Tests used:
Format in all cases: functional
Rattus norvegicus [1] = test: Blood uptake in percent injected dose/gram (range) was determined in female fischer rat after 1251-labelled compound complexed with bovine serum albumin was injected intravenously after 5 minutes
Outline: (§1)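 Female Fischer 344 rats, 10–12 weeks old (170–200 g), fed and watered ad libitum. ¹²⁵I-labeled fatty acid in 0.5 mL absolute ethanol added dropwise to stirred 6% bovine serum albumin at 40 °C (final ethanol 10%), 0.22-μm filtered, given into a lateral tail vein under ether anesthesia. At set times: ether anesthesia, cervical fracture, organs excised, rinsed, blotted, weighed and gamma counted. Values are % injected dose/g, 3–4 rats per time point.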

Rattus norvegicus [2] = test: Heart uptake in percent injected dose/gram (range) was determined in female fischer rat after 1251-labelled compound complexed with bovine serum albumin was injected intravenously after 60 minutes; outline: as §1
Rattus norvegicus [3] = test: Heart uptake in percent injected dose/gram (range) was determined in female fischer rat after 1251-labelled compound complexed with bovine serum albumin was injected intravenously after 5 minutes; outline: as §1
Rattus norvegicus [4] = test: Kidneys uptake in percent injected dose/gram (range) was determined in female fischer rat after 1251-labelled compound complexed with bovine serum albumin was injected intravenously after 60 minutes; outline: as §1
Rattus norvegicus [5] = test: Blood uptake in percent injected dose/gram (range) was determined in female fischer rat after 1251-labelled compound complexed with bovine serum albumin was injected intravenously after 60 minutes; outline: as §1
Rattus norvegicus [6] = test: Liver uptake in percent injected dose/gram (range) was determined in female fischer rat after 1251-labelled compound complexed with bovine serum albumin was injected intravenously after 5 minutes; outline: as §1
Rattus norvegicus [7] = test: Thyroid uptake in percent injected dose/gram (range) was determined in female fischer rat after 1251-labelled compound complexed with bovine serum albumin was injected intravenously after 5 minutes; outline: as §1
Rattus norvegicus [8] = test: Lungs uptake in percent injected dose/gram (range) was determined in female fischer rat after 1251-labelled compound complexed with bovine serum albumin was injected intravenously after 60 minutes; outline: as §1
Rattus norvegicus [9] = test: Kidneys uptake in percent injected dose/gram (range) was determined in female fischer rat after 1251-labelled compound complexed with bovine serum albumin was injected intravenously after 5 minutes; outline: as §1
Rattus norvegicus [10] = test: Thyroid uptake in percent injected dose/gram (range) was determined in female fischer rat after 1251-labelled compound complexed with bovine serum albumin was injected intravenously after 60 minutes; outline: as §1
Rattus norvegicus [11] = test: Lungs uptake in percent injected dose/gram (range) was determined in female fischer rat after 1251-labelled compound complexed with bovine serum albumin was injected intravenously after 5 minutes; outline: as §1
Rattus norvegicus [12] = test: Liver uptake in percent injected dose/gram (range) was determined in female fischer rat after 1251-labelled compound complexed with bovine serum albumin was injected intravenously after 60 min; outline: as §1
Rattus norvegicus [13] = test: Liver uptake in percent injected dose/gram (range) was determined in female fischer rat after 1251-labelled compound complexed with bovine serum albumin was injected intravenously after 30 minutes; outline: as §1
Rattus norvegicus [14] = test: Heart uptake in percent injected dose/gram (range) was determined in female fischer rat after 1251-labelled compound complexed with bovine serum albumin was injected intravenously after 4 hours; outline: as §1
Rattus norvegicus [15] = test: Kidneys uptake in percent injected dose/gram (range) was determined in female fischer rat after 1251-labelled compound complexed with bovine serum albumin was injected intravenously after 4 hours; outline: as §1
Rattus norvegicus [16] = test: Liver uptake in percent injected dose/gram (range) was determined in female fischer rat after 1251-labelled compound complexed with bovine serum albumin was injected intravenously after 4 hours; outline: as §1
Rattus norvegicus [17] = test: Blood uptake in percent injected dose/gram (range) was determined in female fischer rat after 1251-labelled compound complexed with bovine serum albumin was injected intravenously after 4 hours; outline: as §1
Rattus norvegicus [18] = test: Thyroid uptake in percent injected dose/gram (range) was determined in female fischer rat after 1251-labelled compound complexed with bovine serum albumin was injected intravenously after 4 hours; outline: as §1
Rattus norvegicus [19] = test: Kidneys uptake in percent injected dose/gram (range) was determined in female fischer rat after 1251-labelled compound complexed with bovine serum albumin was injected intravenously after 30 minutes; outline: as §1
Rattus norvegicus [20] = test: Lungs uptake in percent injected dose/gram (range) was determined in female fischer rat after 1251-labelled compound complexed with bovine serum albumin was injected intravenously after 30 minutes; outline: as §1
Rattus norvegicus [21] = test: Blood uptake in percent injected dose/gram (range) was determined in female fischer rat after 1251-labelled compound complexed with bovine serum albumin was injected intravenously after 30 minutes; outline: as §1
Rattus norvegicus [22] = test: Lungs uptake in percent injected dose/gram (range) was determined in female fischer rat after 1251-labelled compound complexed with bovine serum albumin was injected intravenously after 4 hours; outline: as §1
Rattus norvegicus [23] = test: Thyroid uptake in percent injected dose/gram (range) was determined in female fischer rat after 1251-labelled compound complexed with bovine serum albumin was injected intravenously after 30 minutes; outline: as §1
Rattus norvegicus [24] = test: Heart uptake in percent injected dose/gram (range) was determined in female fischer rat after 1251-labelled compound complexed with bovine serum albumin was injected intravenously after 30 minutes; outline: as §1
Rattus norvegicus [25] = test: Thyroid uptake in percent injected dose/gram (range) was determined in female fischer rat after 1251-labelled compound complexed with bovine serum albumin was injected intravenously after 60 min; outline: as §1
Rattus norvegicus [26] = test: Heart uptake in percent injected dose/gram (range) was determined in female fischer rat after 1251-labelled compound complexed with bovine serum albumin was injected intravenously after 5 hours; outline: as §1
Rattus norvegicus [27] = test: Lungs uptake in percent injected dose/gram (range) was determined in female fischer rat after 1251-labelled compound complexed with bovine serum albumin was injected intravenously after 5 hours; outline: as §1
Rattus norvegicus [28] = test: Liver uptake in percent injected dose/gram (range) was determined in female fischer rat after 1251-labelled compound complexed with bovine serum albumin was injected intravenously after 5 hours; outline: as §1
Rattus norvegicus [29] = test: Kidneys uptake in percent injected dose/gram (range) was determined in female fischer rat after 1251-labelled compound complexed with bovine serum albumin was injected intravenously after 5 hours; outline: as §1
Rattus norvegicus [30] = test: Thyroid uptake in percent injected dose/gram (range) was determined in female fischer rat after 1251-labelled compound complexed with bovine serum albumin was injected intravenously after 5 hours; outline: as §1
Rattus norvegicus [31] = test: Blood uptake in percent injected dose/gram (range) was determined in female fischer rat after 1251-labelled compound complexed with bovine serum albumin was injected intravenously after 5 hours; outline: as §1

SMILES | Activity (Rattus norvegicus [1]) | Activity (Rattus norvegicus [2]) | Activity (Rattus norvegicus [3]) | Activity (Rattus norvegicus [4]) | Activity (Rattus norvegicus [5]) | Activity (Rattus norvegicus [6]) | Activity (Rattus norvegicus [7]) | Activity (Rattus norvegicus [8]) | Activity (Rattus norvegicus [9]) | Activity (Rattus norvegicus [10]) | Activity (Rattus norvegicus [11]) | Activity (Rattus norvegicus [12]) | Activity (Rattus norvegicus [13]) | Activity (Rattus norvegicus [14]) | Activity (Rattus norvegicus [15]) | Activity (Rattus norvegicus [19]) | Activity (Rattus norvegicus [20]) | Activity (Rattus norvegicus [21]) | Activity (Rattus norvegicus [23]) | Activity (Rattus norvegicus [24]) | further results
O=C(O)CCCCCCCCCCCCCc1ccc(I)cc1 | 1.58% | 1.78% | 2.72% | 1.94% | 1.48% | 4.82% | 1.64% | 1.39% | 1.64% | 2.56% | 1.55% | 2.04% | – | – | – | – | – | – | – | – | –
O=C(O)CCCCCCCCCCCCCCc1ccc(I)cc1 [IOCANLIDIC ACID] | 0.91% | 2.34% | 2.98% | 1.05% | 1.32% | 6.69% | 7.08% | 1.29% | 0.84% | 7.37% | 1.26% | 3.76% | 5.31% | 0.93% | 0.88% | 1.08% | 1.36% | 1.5% | 10.28% | 2.67% | Activity (Rattus norvegicus [16]): 1.72%; Activity (Rattus norvegicus [17]): 0.7%; Activity (Rattus norvegicus [18]): 8.54%; Activity (Rattus norvegicus [22]): 0.97%
CC(CCCCCCCCCCCCc1ccc(I)cc1)CC(=O)O (racemic) [IODOFILTIC ACID] | 0.71% | 4.26% | 4.62% | 2.14% | 1.7% | 8.32% | 6.78% | 1.21% | 1.08% | – | 1.45% | 1.92% | 3.66% | 2.27% | 1.49% | 1.71% | 1.15% | 1.6% | 9.26% | 3.63% | Activity (Rattus norvegicus [25]): 10.66%; Activity (Rattus norvegicus [16]): 0.95%; Activity (Rattus norvegicus [17]): 1.13%; Activity (Rattus norvegicus [18]): 9.69%; Activity (Rattus norvegicus [22]): 0.91%
CC(CCCCCCCCCCCCc1ccc(I)cc1)C(=O)O (racemic) | 1.8% | 1.52% | 1.71% | 1.85% | 1.64% | 7.61% | 7.56% | 1.13% | 1.68% | 11.5% | 1.13% | 2.94% | 3.85% | – | – | 1.95% | 1.03% | 1.83% | 5.3% | 1.58% | Activity (Rattus norvegicus [26]): 0.59%; Activity (Rattus norvegicus [27]): 0.77%; Activity (Rattus norvegicus [28]): 1.52%; Activity (Rattus norvegicus [29]): 1.36%; Activity (Rattus norvegicus [30]): 13.95%; Activity (Rattus norvegicus [31]): 1.07%
